Biological target: T1, Type-1 angiotensin II receptor B (Rattus norvegicus) (UniProt P29089)
T1 sequence (whole entry): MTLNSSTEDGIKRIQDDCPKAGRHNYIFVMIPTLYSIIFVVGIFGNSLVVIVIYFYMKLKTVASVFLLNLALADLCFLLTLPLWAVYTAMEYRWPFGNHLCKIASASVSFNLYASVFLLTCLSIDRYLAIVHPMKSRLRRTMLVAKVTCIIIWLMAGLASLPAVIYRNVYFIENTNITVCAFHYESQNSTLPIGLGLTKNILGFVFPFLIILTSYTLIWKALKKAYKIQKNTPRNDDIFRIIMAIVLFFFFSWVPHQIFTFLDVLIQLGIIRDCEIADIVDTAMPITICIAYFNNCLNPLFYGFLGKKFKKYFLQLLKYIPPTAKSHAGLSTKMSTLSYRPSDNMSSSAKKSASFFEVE
Test: Percent displacement of [125I]Sar, Ile-Angiotensin II (A II) binding to rat Angiotensin II receptor, type 1
Set-up: concentration or dose not given beside the values
How it was run: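 Whole-cell competition binding on rat aortic smooth muscle cells expressing rat AT1, seeded 24 h before assay. Radioligand [125I]Sar,Ile-angiotensin II at 0.2 nM in DMEM pH 7.4 with 5 mM MgCl2, 1 mM EDTA and 0.1% BSA. Incubation 2 h at 25 °C with mild shaking. Nonspecific binding defined by 10 μM angiotensin II (final). Cells washed twice with PBS, lysed in 1% Triton X/0.1% BSA, and counted on a γ counter. Assay variability at least ±20%.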

Displacement [%] | Compound
30 | CCOC(=O)c1cc2ccccc2n1Cc1cccc(-c2ccccc2CC(=O)O)c1
35 | c1ccc(-c2ccc(Cn3c(-c4cscn4)nc4ccccc43)cc2)c(Cc2nnn[nH]2)c1
21 | O=C1COc2cccnc2N1Cc1cccc(-c2cccc(Cc3nnn[nH]3)c2)c1
38 | CSc1nc2ccccc2n1Cc1ccc(-c2ccccc2Cc2nnn[nH]2)cc1
31 | Clc1nc2ccccc2n1Cc1ccc(-c2ccccc2Cc2nnn[nH]2)cc1
31 | O=C(O)c1cccc(-c2ccc(CN3C(=O)C(=O)c4c(Cl)ccc(Cl)c43)cc2)c1
33 | O=C(O)c1cccc(-c2ccc(Cn3c(C(F)(F)F)nc4ccccc43)cc2)c1
37 | CCCc1nccn1Cc1ccc(-c2ccccc2C(=O)O)cc1
47 | CN(C)c1cnnc2ncn(Cc3cccc(-c4ccccc4C(=O)O)c3)c12
69 | CC(C)c1nc2ccccc2n1Cc1ccc(-c2ccccc2-c2nn[nH]n2)cc1

— ChEMBL document CHEMBL1132403, “Prospective identification of biologically active structures by topomer shape similarity searching” (J Med Chem, 1999)
